What was measured:
hFXIa–DEGR = hFXIa–DEGR (Homo sapiens, UniProt P03951); experiment: Fluorescence titration of active site dansylated hFXIa; format: binding
hFXIa [1] = biological target: T1, hFXIa (Homo sapiens, UniProt P03951); format: biochemical
Method in brief: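 Human plasma FXIa. The initial rate of S-2366 ([…]) hydrolysis was taken from the linear A405 rise, with under 10% substrate consumed. S-2366 was varied from 0.03 to 2 mM at a fixed test compound concentration. Buffer was 50 mM Tris-HCl pH 7.4 with 150 mM NaCl, 0.1% PEG8000 and 0.02% Tween80, at 37 °C. KM and VMAX came from a nonlinear hyperbolic Michaelis–Menten fit.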

hFXIa [2] = biological target: T1, hFXIa; experiment: Analytical ultracentrifugation of hFXIa–inhibitor complex; conditions: 100 μM inhibitor, 20 °C; dimeric form, same as hFXIa alone
hFXIa [3] = biological target: T1, hFXIa; experiment: Direct inhibition of hFXIa, chromogenic substrate; format: biochemical; conditions: for selectivity for hFXIa over FXa and trypsin: based on inhibition at >200 μM
FXa = FXa (Homo sapiens, UniProt P00742); experiment: Direct inhibition of FXa, chromogenic substrate; format: biochemical; conditions: not shown
Method in brief: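 Human plasma FXa was held as stock in 20 mM Tris-HCl, pH 7.4, 100 mM NaCl, 2.5 mM CaCl2, 0.1% PEG8000, 0.02% Tween80. […] Percent inhibition came from the ratio of proteolytic activity with versus without test compound.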

trypsin = biological target: T2, trypsin (Bos taurus, UniProt P00760); experiment: Direct inhibition of trypsin, chromogenic substrate; format: biochemical, bovine; conditions: not shown
T2 sequence (P00760 24-246): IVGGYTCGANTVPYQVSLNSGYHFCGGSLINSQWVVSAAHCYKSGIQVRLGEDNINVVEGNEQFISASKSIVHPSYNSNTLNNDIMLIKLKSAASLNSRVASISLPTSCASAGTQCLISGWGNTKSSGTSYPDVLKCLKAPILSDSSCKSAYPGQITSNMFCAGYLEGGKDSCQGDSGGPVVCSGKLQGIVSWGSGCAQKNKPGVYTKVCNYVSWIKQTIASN
Method in brief: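 Bovine trypsin was held as stock in 50 mM Tris-HCl, pH 7.4, 150 mM NaCl, 0.1% PEG8000, 0.02% Tween80. The assay used 2.5 ng/ml enzyme with 80 μM S-2222 (in-well) at 37 °C, pH 7.4. Percent inhibition was calculated from the ratio of activity with versus without test compound.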

T1 sequence (P03951 388-625 limits assumed): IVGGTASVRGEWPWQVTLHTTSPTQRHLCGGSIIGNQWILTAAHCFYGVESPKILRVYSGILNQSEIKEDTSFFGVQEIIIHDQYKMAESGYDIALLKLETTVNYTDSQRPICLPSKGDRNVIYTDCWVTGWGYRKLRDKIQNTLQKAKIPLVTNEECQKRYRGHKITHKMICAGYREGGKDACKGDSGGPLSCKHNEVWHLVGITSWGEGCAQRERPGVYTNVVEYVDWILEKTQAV
T1 sequence (P03951 19-387 partner limits assumed): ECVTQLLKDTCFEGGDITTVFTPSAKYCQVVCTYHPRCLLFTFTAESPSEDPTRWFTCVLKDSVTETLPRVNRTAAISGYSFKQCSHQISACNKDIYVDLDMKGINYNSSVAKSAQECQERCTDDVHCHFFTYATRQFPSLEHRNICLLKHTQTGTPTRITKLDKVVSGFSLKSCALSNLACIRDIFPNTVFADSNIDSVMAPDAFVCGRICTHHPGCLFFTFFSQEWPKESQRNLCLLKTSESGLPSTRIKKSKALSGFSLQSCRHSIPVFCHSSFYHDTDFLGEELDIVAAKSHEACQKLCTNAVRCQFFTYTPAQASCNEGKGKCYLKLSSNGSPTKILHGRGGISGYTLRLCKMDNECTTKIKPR
Chain of hFXIa–DEGR (P03951 388-625 limits assumed): as the sequence (P03951 388-625 limits assumed) above
Chain of hFXIa–DEGR (P03951 19-387 partner limits assumed): as the sequence (P03951 19-387 partner limits assumed) above
Chain of FXa (P00742 235-488 limits assumed): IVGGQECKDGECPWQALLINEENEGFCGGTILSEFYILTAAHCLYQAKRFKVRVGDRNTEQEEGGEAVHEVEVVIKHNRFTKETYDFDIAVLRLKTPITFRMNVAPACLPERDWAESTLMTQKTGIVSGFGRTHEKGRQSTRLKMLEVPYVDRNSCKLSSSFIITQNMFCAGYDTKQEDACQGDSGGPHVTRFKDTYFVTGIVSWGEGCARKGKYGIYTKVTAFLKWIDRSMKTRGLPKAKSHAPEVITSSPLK
Chain of FXa (P00742 41-179 partner limits assumed): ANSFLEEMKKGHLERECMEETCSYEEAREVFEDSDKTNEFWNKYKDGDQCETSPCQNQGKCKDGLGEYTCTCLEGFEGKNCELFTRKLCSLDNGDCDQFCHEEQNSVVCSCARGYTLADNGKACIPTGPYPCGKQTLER

O=c1c2ccccc2nc(-c2ccc(OS(=O)(=O)[O-])cc2)n1CCCCCCCCCn1c(-c2ccc(OS(=O)(=O)[O-])cc2)nc2ccccc2c1=O.[Na+].[Na+] [Inhibitor 19S]
n (Hill coefficient) (hFXIa–DEGR; 250 nM FXIa–DEGR, pH 7.4, 37 °C): 5.0±0.4 | mechanism of inhibition (hFXIa [1]; KM invariant, VMAX decreased): non-competitive | VMAX (hFXIa [1]; at 120 μM inhibitor, pH 7.4, 37 °C): 9.7±0.37 mAU/min | sedimentation coefficient s of hFXIa–inhibitor complex (hFXIa [2]): 6.6 S

O=c1c2ccccc2nc(-c2ccc(OS(=O)(=O)[O-])cc2)n1CCCCCCCCCCCn1c(-c2ccc(OS(=O)(=O)[O-])cc2)nc2ccccc2c1=O.[Na+].[Na+] [Inhibitor 21S]
selectivity for hFXIa over FXa and trypsin (hFXIa [3]): > 25 fold | concentration at which FXa is inhibited (FXa): > 200 µM | concentration at which trypsin is inhibited (trypsin): > 200 µM

O=c1[nH]c(-c2ccc(OS(=O)(=O)[O-])cc2)nc2ccccc12.[Na+] [Inhibitor 2S]
fold higher KD than the next compound (hFXIa–DEGR; 2S vs 18S, 18S vs 19S): ~ 3.2 fold

O=c1c2ccccc2nc(-c2ccc(OS(=O)(=O)[O-])cc2)n1CCCCCn1c(-c2ccc(OS(=O)(=O)[O-])cc2)nc2ccccc2c1=O.[Na+].[Na+] [Inhibitor 11S]
increase in potency as compared to the monomeric fragment (hFXIa [3]; IC50 ratio vs monomer 2S): ~ 7 fold

O=c1c2ccccc2nc(-c2ccc(OS(=O)(=O)[O-])cc2)n1CCCCCCCCCCn1c(-c2ccc(OS(=O)(=O)[O-])cc2)nc2ccccc2c1=O.[Na+].[Na+] [Inhibitor 20S]
selectivity for hFXIa over FXa and trypsin (hFXIa [3]): > 25 fold | concentration at which FXa is inhibited (FXa): > 200 µM | concentration at which trypsin is inhibited (trypsin): > 200 µM

— article PMC8109618 (Bioorganic & medicinal chemistry, 2020)
